# Variants at the floor of the assay were thinned out.
# B1: tRNA (parent)
# chain: GUUCCGUUGGCGUAAUGGUAACGCGUCUCCCUCCUAAGGAGAAGACUGCGGGUUCGAGUCCCGUACGGAACG
# Variants of: B1
# Experiment: yeast fitness relative to wild type (ratio to wild type); higher = fitter; tRNA-Arg(CCU), competitive growth, 37 C, YPD
# How it was run: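 Genotype frequency changes were the basis for Darwinian fitness relative to wild type. The frequencies came from 100-nucleotide paired-end sequencing of gene amplicons from the start population and each end population of pooled yeast strains with tRNA-Arg(CCU) gene variants at the native locus. Competition ran in YPD at 37°C for 24 hours in six replicates, genotypes needed ≥ 100 starting reads, and estimates < 0.5 were set to 0.5.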
row,Variant,yeast fitness
1,GUUCCGGUGGCGUAAUGGUAACGCGUCUCCCUCCUAAGAAGAAGACUGCGGGUUCGAGUCCCGUAUGGUACG,≤ 0.5
2,GUUCCGUAGGCGUAAUGGUAACGCGUCUUCCUCUUAAGGAGAAGACUGCGGGUUCGACUCCCGUACGGAACG,≤ 0.5
3,GUUCCGUAGGCGUAAUGGUAACGCGUCUCCCUCCUAAGGAGAUGACUGCGGGUUUGAGUCCCGUACGGAACG,0.537
4,GUUCCGGUGGCGUAAUGGUAACGCGUCUCUCUCCUAAAGAGAAGACUGCAGGUUCGAGUCCCGUACGGAACG,0.589
5,GUUCCGUAGGCGUAAUGGUAGCGCGUUUCCCUCCUAAGGAGAAGACUGCGGCUUCGAGUCCCGUACGGAACG,≤ 0.5
6,GUUCCGGUGGCGUAAUGGUAACGCGUCUCCCUCCUAAGCAGAAGACUGCGGGUUCGGGUCCCGUACGGAACG,≤ 0.5
7,GUUCCGGUGGCGUAAUGGUAACGCGUCCCCCUCCUAAGGAGAAGACUGCGGGUUCGAGUCCCGUACGGAACG,0.808
8,GUUCCGUAGGCGUCAUGGUAACGCGUCUCCAUCCUAAGGACAAGACUGAGGGUUCGAGUCCCGUACGGAACG,0.562
9,GUUCCGGUGGCGUAAUGGUAACGCGUCUCCCUCCUAAGGAGAAGACUGCGGGUUCGAGGCCCGUACGGAACG,0.705
10,GUUCCGGUGGCGUAAUGGUAACGCGUCUCCCUCAUAAGGAGAAGACUGCGGGUUCGAGUCCCGUACGGAACG,0.757
11,GUUCCGUAGGCGUGAUGGUAACGCGUCUCCUUCCUAAGGAGAAGACUGCGGGUUCGAAUCGCGUAUGGAACG,≤ 0.5
12,GUUCCGUAGGCGUAAUGGUAACGCGUCUCCCUCCUAAGGGGAAGACUGCGGGUUCGAGUCGCGUACGGAACG,≤ 0.5
13,GUUCCGGUGGCGUAAUGGUAACGCGUCUCCUUGCUAAGGAGUAGACUGCGGGUUCGAGUCCCGUACGGAACG,0.563
14,GUUCCGUAGGCGUAAUGGUAACGCGUAUCCCUCCUAUGGAGAAGACUGCGGGUUCGAGUCCCGUACUGAACG,0.612
15,GUUCCGGUGGCGAAAUGGUAACGCGUCUCCCUCCUAAGGAGAAGACUGCGGGUUCGAGUCCCGUACGGAACG,0.898
16,GUUCCGUAGGCGUGAUGGUAACGCGUCUCCCUCCUAAGGAGAAGAUUGCCGGUUUGUGUCCGGUACGGAUCG,≤ 0.5
17,GUUCCGUAGGCGUAAUGGUAACGCGUCUCCCUCCUAAGGUGAAGACUGCGGGUUCGAGUCCCGUACGGACCG,0.547
18,GUUCCGGUGGCGUAAUGGUAACGCGUCUCCCUCCAAAGGAGACGACUGCGGGUUCGAGUCCCGUACGGAACG,0.532
19,GUUCCGUAGGCGUAAUGGUAACGAGUCUCCCUCCUAAGGAGAAGACUGCGGGUUCGAGUCCCGUACGGAUCG,≤ 0.5
20,GUUCCGUAGGCGUAUUGGUAACGCGUCUGCCUCCUAAGGAAAAGACUGGGGGUUCGGGUCCCGUACGGAACG,≤ 0.5
21,GUUCCGGUGGCGUAAUGGUAACACGUCUUCCUCCUUAGGAGAAGACUGCGGGUUCGAGUCCCGUACGGAACG,≤ 0.5
22,GUUCCGGUGGCGUAAUGGAAAGGGGUCUCCCUCCUAAGGGGAAGACUGCGGGUUGGAGUCCCGUACGCAACG,≤ 0.5
23,GUUCCGGUGGCGUAAUGGUAACGCGUCUCCCUCCUAAGAAGAAGACUGCGGGUUUGAGUCCCGUACGCAACG,0.594
24,GUUCCGUAGGCGUAAUGGUAACGGGUCUCCCUCCUAAGGGGAAGACUGUGGGUUCCAGUCCCGUACGGAACG,≤ 0.5
25,GUUCCGGUGGCGUAAUGGUAACGCGUCUCCCUCCUAAGGAGAAGACUGCGGGUUCGAGUCCUGUACGGAACG,0.893

row,Variant,yeast fitness
1,GUUCCGGUGGCGUAAUGGUAACGCGUCUCCCUCCUAAGGAAAAGACUGCGGGUUCGAGUCCCGUACGGAACG,0.776
2,GUUCCGGUGGCGUAAUGGUAACGCGUCUCCCUCCAAAGGAGAAGACUGGGGGUUCGAGUACCGUACGGAACG,≤ 0.5
3,GUUCCGUAGGCGUAAUGGUAACGCGUCUACCUCCUAAGGAGAAGACUGCGGGUUCGAGUCCCGUACGGAACG,≤ 0.5
4,GUUCCGGUGGCGUAAUGGUAACGCGUCUCCCUCCUAAGGACAAGACUGCGGGUUCGACUCCCGUACGGAACG,≤ 0.5
5,GUUCCGGUGCCGUAAUGGUAACGCGUCUCCCUCCUAAGGAGAACACUGCGGGUUCGAGUCCCGUACGGUACG,0.617
6,GUUCCGGUGGCGUAAUGGUAACGCCUCUCCCUCCUAAGGAGAAGACUGCGGGUUCGAGUCCCGUACGGAACG,0.958
7,GUUCCGUAGGCGUCAUGGUAACGCGUCUCCCUCCUAAGGAGAAGACUGCGGGUUCGAGUCCCGUACGGAACG,0.692
8,GUUCCGUAGGCGUGAUGGUAACGCGUCUCCCUCCUAAGGAGAAGACUGCGGGUUCGAGUCCCGUACGGAACG,0.632
9,GUUCCGUAGGCGUAAUGGUAACGCGUCUCCCUCCUAAGGAGAGGACUGCGGGUUCGAGUCCCGUACGGAACG,0.742
10,GUUCCGUAGGCGUAAUGGUAACGAGUCUCUUUCCUAAGGAGAAGACUCCGGGUUCGAGUCCCGUAUGGAACG,≤ 0.5
11,GUUCCGUAGGAGUAAUGGUAACGUGUCUCCCUCCUAAGGAGAAGACUGCGGGUUCGAGUCCCGUACCGAACG,≤ 0.5
12,GUUCCGGUGGCGUAAUGGUAACGCGUCUCCCACCCAAGGAGAAGACUGCGGGUUCGAGUCGCGUACGGAACG,≤ 0.5
13,GUUCCGUAGGUGUAAUGGUAACGCAUCUCCCUACUAAGGUGAAGACUGCGGGUUCGAGUCCCGUACGGAACG,≤ 0.5
14,GUUCCGUAGGCGUAAUGGUAAUGCGUCUCCCUCCUAACGAGAAGACUGGGGGUUCGAGUCCCGUACGGAACG,0.602
15,GUUCCGGUGGCGUAAUGGUAACGCGUCUCCCUCCUAAGGAGAAGACUGCGGGUUCAAGUCCAGUACGGAACG,0.572
16,GUUCCGUAGGCGUAAUGGUUACGCGUCUCCCUCCUAAGGAGAAGACUGCGGGUUCGAGUCCCGUACGGACCG,0.56
17,GUUCCGUAGGAGUAAUGGUAACGCGUCUCCGUCCUAAGGAGAAGACUGCGGGUUCGAGUCCCGUACGGAACG,≤ 0.5
18,GUUCCGUAGGCGUAAUGGUAACGCGUCUCCCUCCUUAGGAGAAGACUGCGGGUUGGAGCCCCGUACGGAACG,0.579
19,GUUCCGUAGGCGUAAUGGUCACGCGUCUCCCUCCAAACGAGAAGACUGCGGGUUCGAGUCCCGUACGGUACG,0.597
20,GUUCCGGUGGCGUAAUGGUAACGCGUCCCCCUCCUAAGGACAAGACUGCGGGUUCGACUCCCGUACGGAACG,≤ 0.5
21,GUUCCGUAGGGGUAAUGGUAACGCGUCUCCCUCGUAAGGAGAAGACUGCGGGUUCGAGUGCCGUUCGGAACG,≤ 0.5
22,GUUCCGUAGGCGUAAUGGUAAGGCGUCUCCCUCCUAAGGAGAAGAGUGCGGGUUCGAGUCCCGUAUGGAACG,0.567
23,GUUCCGGUGGCGUAAUGGUAACGCGUCUCCCUCCUAAGGACAAGACUGCGGGUUCGAGUCCCGUACGGCACG,≤ 0.5
24,GUUCCGGUGGCGUAAUGGUAACGCGUCUCCCUCCUAAAGGGAAGACUGCGGGUUCGAGUCCCGUAAGGAACG,≤ 0.5
25,GUUCCGGUGGCCUAAUGGUAACCCGUCUGCCUCCUAAGGAGAAGACUGCGGGUUCGUGUACCGUACGCAACG,≤ 0.5

row,Variant,yeast fitness
1,GUUCCGGUGGCGCAAUGGUAACGCGUCUCCUUCCUAAGGAGAAGACUGCGGGUUCGAGUCCCGUACGGAACG,0.903
2,GUUCCGUAGGCGUAAUGGUAACGAGUCCCCCUCCUAAGGAGAAGACUGCGGGUUCGAGUCUCGAACGGGACG,≤ 0.5
3,GUUCCGGUGGCGUAAUGGCAACGCGUCUCCCUCCUAAGGAGAAGACUGCGGGUUCGAGUCCCGUACGGAACG,0.767
4,GUUCCGGUGGCGUAAUGGUAACGCGUCUCCCUCCUAAGGAGAAGACUGCGGGUUGGAGUCCCGUACGGAACG,0.655
5,GUUCCGUAGGCGUAAUGGUCACGCGUCUCCCUCCAAACGAGAAGACUGCGGGUUCGAGUCCCGUACGGAACG,≤ 0.5
6,GUUCCGUAGGCGUAAUGGUUUCGCAUCUCCCUCCUAAGGAGAUGACUGCGGGUUCGAGUCCCGUACGGAACG,0.584
7,GUUCCGUAGGCGUAAUGGUAACGGGUCUCCCUCCUAAGGAGAAGACUCUGGGUUCGAGUCCCGAACGGAACG,≤ 0.5
8,GUUCCGUAGGCGUAAUGGUAAUGCGUCUCCCUCCUAAGGAGAGGACUGCGGGUUCGAGUCCCGUAAGGAACG,≤ 0.5
9,GUUCCGUAGGAGUAAUGGUAACGCGUCUCCCUCCUGAGGAGAAGACUGCGGGUUCGAGUCGCGUACGGAACG,≤ 0.5
10,GUUCCGUAGGCGUCAUGGUAACGCGUCUCCAUCCUAAGGAGAAGACUGCGGGUUCGAGUCCCGUACGGAACG,0.571
11,GUUCCGUAGGCGUAAUGGUAACGCGUAUCCCUCCUAAGGAGAAGACUGCGGGUUCGAGUCCCGUACGCAACG,≤ 0.5
12,GUUCCGGUGGCGUAAUGGUAACGCCUCUCCCUCCUAAGGAGAAGACUGCGGGUUCAAGUCCCGUACGGAACG,0.697
13,GUUCCGGUGGCGUAAUGGUAACGCGUCUCCUUCCUAAGGAGAAGACUGCGGGUUCGAGUCCCGUACGGUACG,0.628
14,GUUCCGGCGGCGUAAUGGUAACGCGUCUCCCUCCUAAGGAGAAGACUGCGGGUUCGAGUCCCGUACGGAUCG,0.588
15,GUUCCGUAGGUGUAAUGGUAACGCGUCUCCCUCCUAAGGAGAAGACUGCGGGUUCGAGUCCCGUACGGAACG,0.633
16,GUUCCGUAGGCGUAAUGGUAACGCGUCUCGCUCCUAAGGAGAAGACUGCGGGUUCCGGUCCCGUACGACACG,≤ 0.5
17,GUUCCGUAGGCGUAAUGGUAACGCGUCUCGCUCCUAAGGAGAAGACUGCGGGUUCGAGUCCCGUACGGAACG,≤ 0.5
18,GUUCCGUAGGCGUGAUGGUAACGCGUCUCCCUCCUAAGGAGAAGACUGGGGGUUCGAGUCCCGUACGGAACG,0.538
19,GUUCCGUAGGCGUAAUGGUAACGCGUCUCCCUCCUUAGGAGAAGACUGCGGGUUGGAACCCCGUACGGCACG,≤ 0.5
20,GUUCCGUAGGCGUAAUGGUAAGGCGUCUCCCUCCUAAGGAGAAGACUGCGGGUUCGAGUCCCGUACGGAACG,0.7
21,GUUCCGUAGGAGUAAUGGUAACGCGUCUCCCUCCUAAGGAGAAGACUGCGGGUUCCAGUCCCGUACGGAACG,≤ 0.5
22,GUUCCGGUGGCGUAAUGGUAACGCGUCUCUCUCCUAAGGAGAAGACAGCGGGUUCGAGUCCCGUACGGAACG,≤ 0.5
23,GUUCCGUAGGCGUAAUGGUAACGUGUCUCCGUCCUAAGGAGAAGACUGCGGGUUCGAGUCCCGUACGGAACG,≤ 0.5
24,GUUCCGGUGGCGUAAUGGUAACGCGCCUCCCUCCUAAGGAGAAGACUGGGGGUUCGAGUCCCGUACGGAACG,≤ 0.5
25,GUUCCGUAGGCGUAAUGGUAACGCGUCUACCUCCUAAGGAGAGGACUGCGGGUUCGUGUCCCGUACGGAACG,≤ 0.5

# From the RNAGym collection of RNA variant scans (doi:10.1126/science.aae0568)
